In ChEMBL document CHEMBL2177027, “Exploring the directionality of 5-substitutions in a new series of 5-alkylaminopyrazolo[4,3-e]1,2,4-triazolo[1,5-c]pyrimidine as a strategy to design novel human a(3) adenosine receptor antagonists” (J Med Chem, 2012):

Key:
Adenosine receptor A3 = target: T1, Adenosine receptor A3 (Homo sapiens, UniProt P0DMS8); test: Displacement of [3H]NECA from human adenosine A3 receptor expressed in CHO cell membrane; format: cell membranes
T1 sequence (P0DMS8 whole entry): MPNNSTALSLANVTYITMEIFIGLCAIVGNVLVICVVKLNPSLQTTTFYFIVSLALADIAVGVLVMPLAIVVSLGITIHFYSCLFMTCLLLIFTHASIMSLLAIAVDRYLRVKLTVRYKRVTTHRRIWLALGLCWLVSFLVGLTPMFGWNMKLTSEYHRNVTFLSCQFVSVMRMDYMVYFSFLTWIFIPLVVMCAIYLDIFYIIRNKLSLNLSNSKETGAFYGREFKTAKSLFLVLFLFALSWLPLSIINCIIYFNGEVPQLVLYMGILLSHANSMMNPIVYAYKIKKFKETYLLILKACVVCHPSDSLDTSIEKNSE
How it was run: (§1)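 CHO cells stably transfected with the human receptor subtype. Membranes were prepared by a 1000g spin to clear fragments and nuclei, then pelleted from the supernatant at 100 000g. Pellet was resuspended in the respective binding buffer, frozen in liquid nitrogen and stored until radioligand competition binding.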

Adenosine receptor A1 = target: T2, Adenosine receptor A1 (Homo sapiens, UniProt P30542); test: Displacement of [3H]CCPA from human adenosine A1 receptor expressed in CHO cell membrane; format: cell membranes; how it was run: as §1
T2 sequence (P30542 whole entry): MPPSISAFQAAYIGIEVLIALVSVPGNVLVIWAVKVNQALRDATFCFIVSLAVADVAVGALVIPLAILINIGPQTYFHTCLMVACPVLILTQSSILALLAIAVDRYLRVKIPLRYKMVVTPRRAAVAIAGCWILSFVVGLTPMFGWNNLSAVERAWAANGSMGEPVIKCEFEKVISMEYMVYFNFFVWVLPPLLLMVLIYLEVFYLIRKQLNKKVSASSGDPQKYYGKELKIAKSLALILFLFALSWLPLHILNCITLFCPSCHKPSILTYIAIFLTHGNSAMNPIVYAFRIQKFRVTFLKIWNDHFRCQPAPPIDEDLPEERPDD

[1] = Selectivity ratio of Ki for human adenosine A1 receptor expressed in CHO cell membrane to Ki for human adenosine A2A receptor expressed in CHO cell membrane; format: cell-based
[2] = target: Adenosine receptors; A1 & A3 (Homo sapiens) (UniProt P30542+P0DMS8); test: Selectivity ratio of Ki for human adenosine A1 receptor expressed in CHO cell membrane to Ki for human adenosine A3 receptor expressed in CHO cell membrane; format: cell-based
Adenosine receptor A2a = Adenosine receptor A2a (Homo sapiens, UniProt P29274); test: Displacement of [3H]NECA from human adenosine A2A receptor expressed in CHO cell membrane; format: cell membranes; how it was run: as §1
Sequence of Adenosine receptor A2a (P29274 whole entry): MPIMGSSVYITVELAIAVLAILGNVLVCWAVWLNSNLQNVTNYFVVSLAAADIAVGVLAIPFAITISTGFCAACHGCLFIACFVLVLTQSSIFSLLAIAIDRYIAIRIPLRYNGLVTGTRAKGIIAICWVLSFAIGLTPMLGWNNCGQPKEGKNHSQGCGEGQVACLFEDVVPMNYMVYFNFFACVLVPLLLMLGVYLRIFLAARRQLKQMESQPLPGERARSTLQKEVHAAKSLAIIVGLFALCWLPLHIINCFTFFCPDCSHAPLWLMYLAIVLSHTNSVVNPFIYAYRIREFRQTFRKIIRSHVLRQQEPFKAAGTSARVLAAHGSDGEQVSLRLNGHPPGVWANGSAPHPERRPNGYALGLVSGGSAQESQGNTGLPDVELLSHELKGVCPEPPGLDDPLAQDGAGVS

Adenosine receptor A2b = target: T3, Adenosine receptor A2b (Homo sapiens, UniProt P29275); test: Antagonist activity at human adenosine A2B receptor expressed in CHO cells assessed as NECA-induced adenylate cyclase activity; format: functional, cell-based
T3 sequence (P29275 whole entry): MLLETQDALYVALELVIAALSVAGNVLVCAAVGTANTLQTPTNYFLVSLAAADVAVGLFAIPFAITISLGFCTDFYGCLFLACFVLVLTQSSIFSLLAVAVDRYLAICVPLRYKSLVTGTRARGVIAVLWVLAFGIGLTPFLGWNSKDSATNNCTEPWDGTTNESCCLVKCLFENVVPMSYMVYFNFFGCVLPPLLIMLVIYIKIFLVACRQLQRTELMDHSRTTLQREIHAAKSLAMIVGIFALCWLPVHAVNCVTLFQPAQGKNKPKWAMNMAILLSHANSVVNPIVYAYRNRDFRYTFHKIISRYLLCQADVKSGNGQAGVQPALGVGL
How it was run: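 Membranes from stably transfected CHO cells made with a single high-speed spin of the homogenate. Incubated 20 min with about 150 000 cpm [α-³²P]ATP in mixture lacking EDTA and NaCl. IC50 taken from concentration-dependent inhibition of NECA-stimulated adenylyl cyclase using Hill equation.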

[3] = Selectivity ratio of Ki for human adenosine A2A receptor expressed in CHO cell membrane to Ki for human adenosine A3 receptor expressed in CHO cell membrane; format: cell-based

Row | Structure (SMILES) | Ki (Adenosine receptor A3) | Ki (Adenosine receptor A1) | Ratio Ki [1] | Ratio Ki [2] | Ki (Adenosine receptor A2a) | Ki (Adenosine receptor A2b) | Ratio Ki [3]
1 | Cn1cc2c(nc(NC(c3ccccc3)c3ccccc3)n3nc(-c4ccco4)nc23)n1 | 0.83 nM | 169 nM | 0.19 | 204 | 900 nM | > 10 µM | 1080
2 | Cn1cc2c(nc(NCc3ccc(C(F)(F)F)cc3)n3nc(-c4ccco4)nc23)n1 | 14.9 nM | 1230 nM | 5.02 | 82.5 | 245 nM | > 3 µM | 16.4
3 | Cn1cc2c(nc(NCc3ccc(-c4ccccc4)cc3)n3nc(-c4ccco4)nc23)n1 | 187 nM | 17500 nM | 29.5 | 93.6 | 593 nM | > 10 µM | 3.17
4 | CONc1nc2nn(C)cc2c2nc(-c3ccco3)nn12 | 404 nM | 2750 nM | 14.9 | 6.81 | 185 nM | 8.5 µM | 0.46
5 | Cn1cc2c(nc(NC3CC3)n3nc(-c4ccco4)nc23)n1 | 69.3 nM | 208 nM | 1.84 | 3 | 113 nM | 1.75 µM | 1.63
6 | CCN(CCO)c1nc2nn(C)cc2c2nc(-c3ccco3)nn12 | 1360 nM | 15000 nM | 2.33 | 11 | 6430 nM | > 10 µM | 4.73
7 | CCCCCC(C)Nc1nc2nn(C)cc2c2nc(-c3ccco3)nn12 (configuration not stated) | 8.62 nM | 248 nM | 0.56 | 28.8 | 446 nM | 7.66 µM | 51.7
8 | CCNc1nc2nn(C)cc2c2nc(-c3ccco3)nn12 | 44.4 nM | 604 nM | 2.9 | 13.6 | 208 nM | 2.16 µM | 4.68
9 | CC(CCc1ccccc1)Nc1nc2nn(C)cc2c2nc(-c3ccco3)nn12 (configuration not stated) | 37.8 nM | 133 nM | 0.9 | 3.52 | 147 nM | 5.26 µM | 3.89
10 | CN1CCN(c2nc3nn(C)cc3c3nc(-c4ccco4)nn23)CC1 | 1330 nM | 15200 nM | 1.98 | 11.4 | 7690 nM | > 10 µM | 5.78
11 | Cn1cc2c(nc(NC3CCCCC3)n3nc(-c4ccco4)nc23)n1 | 8.57 nM | 166 nM | 0.71 | 19.4 | 233 nM | 6.32 µM | 27.2
12 | Cn1cc2c(nc(N3CCCCC3)n3nc(-c4ccco4)nc23)n1 | 38.1 nM | 2150 nM | 6.11 | 56.4 | 352 nM | > 10 µM | 9.24
13 | Cn1cc2c(nc(NCCOc3ccccc3)n3nc(-c4ccco4)nc23)n1 | 38.6 nM | 646 nM | 5.34 | 16.7 | 121 nM | 7.5 µM | 3.13
14 | COc1ccc(CNc2nc3nn(C)cc3c3nc(-c4ccco4)nn23)cc1 | 6.92 nM | 442 nM | 2.5 | 63.9 | 177 nM | 9.84 µM | 25.6
15 | Cn1cc2c(nc(NCc3ccccc3)n3nc(-c4ccco4)nc23)n1 | 2.49 nM | 527 nM | 5.79 | 212 | 91 nM | 3.33 µM | 36.5
16 | Cn1cc2c(nc(NCCCCCCO)n3nc(-c4ccco4)nc23)n1 | 156 nM | 483 nM | 4.43 | 3.1 | 109 nM | > 10 µM | 0.7
